Only some compounds are listed: those with a hit (about 3.7% of all), similar ones and a draw of the others.
GPR7 antagonist = human neuropeptides B/W receptor 1 antagonism. inhibition, % at 4.4 µM. GPR7-expressing cells, fluorescence antagonist assay. 1.1% of 290,000 active; in the data active = inhibition above about 16%, passing the limit was not always enough;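 also: cells stimulated with the agonist NPW; 0% = agonist with vehicle and 100% = vehicle without agonist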
Target sequence (P48145 whole entry, looked up): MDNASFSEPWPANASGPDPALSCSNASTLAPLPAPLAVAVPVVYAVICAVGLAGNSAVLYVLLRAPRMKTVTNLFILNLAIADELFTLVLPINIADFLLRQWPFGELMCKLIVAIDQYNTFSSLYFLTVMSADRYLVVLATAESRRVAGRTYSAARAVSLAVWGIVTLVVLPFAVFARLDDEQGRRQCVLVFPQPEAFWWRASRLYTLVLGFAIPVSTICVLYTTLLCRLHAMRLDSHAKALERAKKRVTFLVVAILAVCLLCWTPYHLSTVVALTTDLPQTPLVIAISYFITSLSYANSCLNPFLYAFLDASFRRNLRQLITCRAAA
OX1R antag-1 = human HCRTR1 antagonism; O43613; inhibition, % at 5 µM; AID 434989; CHO/OX1R cells, Fluo-8 calcium fluorescence, orexin A; 0.43% of 330,000 active;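 active = inhibition above its plate's threshold, mean inhibition of all tested compounds on the plate plus 3 SD, cut at about 37% in these data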;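 also: 0% = orexin A challenge wells and 100% = SB-334867-A antagonist wells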
CHO parental Ca = counter-screen: ATP calcium response change in parental CHO cells. parental CHO-K1, ATP-induced calcium, Fluo-8 fluorescence. inhibition, % at 5.6 µM. 0.63% of 330,000 active;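 active = inhibition above that plate's mean sample inhibition plus 3 SD, cut at about 26% in these data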;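 also: 0% = ATP-challenged DMSO wells and 100% = DMSO wells without ATP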
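test system = CHO parental line | reagent = ATP stimulus | measured by = intracellular calcium via Fluo-8 no-wash fluorescent dye | control set = ATP and no-ATP DMSO wells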
EP2 antag = inhibitors of human EP2 prostaglandin E2 receptor. AID 1422. 0.52% of 260,000 active. P43116. C6 glioma cells expressing human EP2, cAMP TR-FRET; cells stimulated with saturating PGE2. inhibition, % at 25 µM;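 active = percent inhibition above 40 after rounding to a whole number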;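 also: rat C6 glioma host cells with rolipram phosphodiesterase inhibitor present; the protocol text gives 20 µM as final concentration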
EP2 modulator = modulates human prostaglandin E2 receptor EP2 signaling | induction, % at 25 µM | AID 940 | 0.83% of 260,000 active | P43116 | EP2-expressing cells, cAMP HTRF FRET, PGE2 co-stimulation;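 active = compounds whose cAMP rise, as percent of the full-agonist control response, exceeds 60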;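 also: rat C6 glioma line stably carrying human EP2 under a CMV promoter; the protocol text gives 20 µM as final concentration; 100% = response of wells given 1 µM PGE2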
OX1R antag-2 = blocks the human orexin 1 receptor. O43613. OX1R-expressing cells, FRET antagonist read-out. inhibition, % at 6.6 µM. 1.8% of 330,000 active; in the data active = inhibition mostly above about 38%, no sharp cut-off; inactive = mostly below about 40%;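 also: 0% = agonist challenge alone and 100% = reference antagonist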
An asterisk follows results filed as active; x = no result given.

SMILES | GPR7 antagonist | OX1R antag-1 | CHO parental Ca | EP2 antag | EP2 modulator | OX1R antag-2
O=C(N/N=C/c1ccc(Cl)cc1Cl)c1ccc2nc[nH]c2c1 | -9 | -26 | -8 | x | x | 35*
Cc1cc(NC(=O)CSc2nc3c(c(-c4cccnc4)c2C#N)CCC3)no1 | 6 | -15 | -9 | 49* | 31 | 17
COc1ccccc1-c1nc(SCC(=O)Nc2ccccc2)n[nH]1 | 5 | -21 | -20 | x | x | 12
O=C(CSCC(=O)Nc1ccc2ccccc2c1)NCc1ccccc1 | -8 | -18 | -7 | 5 | -77 | 17
Cn1c(CNC(=O)Nc2cccc(Cl)c2)nnc1SCc1ccccc1 | -7 | -1 | 21 | 30 | -37 | 12
COc1ccc2c(c1)Cc1sc(NC(=O)c3cccs3)nc1-2 | -7 | -5 | -21 | 10 | -16 | 68*
CCOC(=O)CN1C(=O)c2ccccc2Sc2ncccc21 | 2 | -17 | 2 | x | x | 15
CC(=O)C1=C(S(=O)(=O)c2ccc(C)cc2)CS(=O)(=O)C1 | -7 | x | x | 97* | -62 | x
CCC(CC)NC(=O)Nc1ccc(C)cc1 | 0 | -7 | 10 | 9 | -47 | 11
CN1Cc2c(N3CCOCC3)nc3sc(C#N)c(N)c3c2CC1(C)C | -12 | -19 | -29 | 9 | -2 | 6
CCOc1ccccc1-c1cc(-c2ccccc2)nc2c1c(=O)n(C)c(=O)n2C | -3 | -39 | 4 | x | -29 | 15
O=[N+]([O-])c1ccc(Sc2cccc[n+]2[O-])c2nonc12 | 20* | x | x | 116* | -48 | x
CC1(C)N=C(N)N=C(N)N1c1cccc(OCc2cccc(N)c2)c1 | x | x | x | 54* | -2 | x
Cc1cccc(NC(=S)N(CCCN2CCOCC2)C(C)c2cc3ccccc3o2)c1C (centres undefined) | 0 | -28 | -28 | 9 | 24 | 16
CC1=NN(c2nc(-c3ccc(C)cc3)cs2)C(=O)C1N=Nc1ccc2ccccc2c1 (centres undefined) | -5 | -30 | -4 | 11 | 7 | 14
COc1cc(OC)cc(C(=O)Nn2c(C)nc3ccccc3c2=O)c1 | 9 | -9 | -3 | x | -22 | 10
CCCc1ncc(CN2CCCC(C(=O)Nc3ccc(-c4cccc(OC)c4)cc3)C2)cn1 (centres undefined) | -5 | -23 | -10 | x | x | 0
O=c1ccc2ccc(Oc3ccc([N+](=O)[O-])cc3[N+](=O)[O-])cc2o1 | -1 | -11 | -9 | 4 | -37 | 85*
COc1ccccc1NC(=O)C1CCCCN1S(=O)(=O)c1ccc(F)cc1 (centres undefined) | 2 | 4 | -15 | 8 | 28 | 57*
Cc1c(C(=O)NCc2ccc(F)cc2)oc2ccc(S(=O)(=O)N3CCOCC3)cc12 | 6 | -15 | -21 | x | x | 12
Cc1occc(=O)c1OC(=O)Nc1ccc(Cl)c(Cl)c1 | 13 | 36 | 70* | 6 | -16 | 14
O=C(CCC1CCCC1)N1CCN(C(=O)c2ccco2)CC1 | 5 | -13 | -13 | 12 | 0 | 13
O=C(COc1ccc(C(=O)c2ccccc2)cc1)Nc1ncccc1O | -6 | 10 | -2 | x | x | 6
N#Cc1c(Cl)nc(SCc2ccccc2)nc1-c1ccccc1 | -4 | -8 | -11 | 61* | 16 | 20
O=C(NC(=S)N1CCN(Cc2ccccc2)CC1)c1ccco1 | -2 | -17 | 100* | 5 | 23 | -1
SMILES | GPR7 antagonist | OX1R antag-1 | CHO parental Ca | EP2 antag | EP2 modulator | OX1R antag-2
O=C(/N=C1\NC(=O)C(F)(C(F)(F)F)S1)NC1CCCCC1 (centres undefined) | x | 7 | -11 | 7 | 10 | 1
CCN(CC)c1ccc(/C=N/N2CCN(Cc3ccc(C)cc3)CC2)c(O)c1 | -3 | -23 | -14 | 8 | -11 | 7
O=C(NCC(=O)N1CCN(Cc2ccccc2)CC1)c1cc(Cl)cc([N+](=O)[O-])c1 | x | -11 | -2 | x | x | 34*
Cc1ccc(S(=O)(=O)c2cc3c(=O)n4ccccc4nc3n(CC3CCCO3)c2=N)cc1 (centres undefined) | -22 | x | x | x | x | x
CCOC(=O)C1=C(CC)Nc2ccccc2N=C1NC(=O)Nc1ccc(Cl)c(Cl)c1 | 19 | 64* | 64* | 14 | -30 | 96*
O=C(Nc1ccccc1C(=O)N1CCCCCC1)c1cccc([N+](=O)[O-])c1 | 7 | -8 | -30 | x | x | 53*
O=C(N/N=C\c1c(O)ccc2ccccc12)c1cncc(Br)c1 | 29 | 63* | 67* | x | x | 73*
CN1CCN(c2cc(N3CCN(C(=O)c4ccco4)CC3)c3c4c(onc24)-c2ccccc2C3=O)CC1 | 3 | -33 | -11 | x | x | 38
O=C(Nc1cccc(-c2csc(-c3ccccc3)n2)c1)c1cccs1 | -20 | 0 | -6 | 14 | -28 | 67*
O=C(CN1C(=O)c2ccccc2C1=O)[C@@H](O)CN1C(=O)c2ccccc2C1=O | x | x | x | 46* | 18 | x
CCOC(CNC(=O)c1cccc([N+](=O)[O-])c1)OCC | 1 | -3 | -1 | 6 | -1 | 20
O=C(CCN1C(=O)S/C(=C/c2ccc(F)cc2)C1=O)Nc1ccc(O)c(C(=O)O)c1 | -9 | -5 | -5 | x | x | 15
Cc1ccc(-c2nc(CS(=O)(=O)CC(=O)NC3CC3)c(C)o2)cc1 | -1 | -37 | -15 | x | x | 14
Cc1nc(SCC(=O)Nc2ccccc2F)nc2c1CCCC2 | x | x | x | 8 | 79* | x
N#C/C(=C(/O)COC(=O)c1ccccc1O)c1nc2ccccc2s1 | -6 | 0 | 5 | 9 | -34 | 53*
CC1(C)CC(=O)C/C(=N/NC(=O)COc2ccc(Cl)cc2Cl)C1 | -13 | -24 | -13 | 11 | 17 | 8
Cc1cc(/C=N/Nc2nc(N)ncc2[N+](=O)[O-])c(C)n1-c1ccccc1F | -3 | -37 | -34 | 7 | -9 | 44*
O=C(COC(=O)c1cc(S(=O)(=O)N2CCOCC2)ccc1Cl)NCc1ccc2c(c1)OCO2 | x | -32 | -20 | x | x | 10
c1ccc(Nc2ccc3c4c(cccc24)CC3)cc1 | -11 | 1 | 6 | 4 | 19 | 11
CS(=O)(=O)n1nc(-c2ccc(Cl)cc2)nc1N | -9 | -8 | -11 | 10 | -3 | 17
O=C(NC(Cc1c[nH]c2ccccc12)C(=O)N1CCOCC1)c1cccs1 (centres undefined) | -9 | -13 | -18 | 6 | -4 | 3
Brc1ccccc1OCCCCn1cnc2ccccc21 | 6 | 19 | 66* | 12 | -25 | 35*
